# Screening data as filed in PubChem.
# DNMT1 inh: DNMT1 (human) enzyme inhibition; DNMT1 molecular beacon, Hinp1I cleavage, fluorescence; actives 0.83% (n = 360,000); P26358; inhibition (reported as % activation of signal), % at 10 µM; in the data active = inhibition above about 50%
# Scp-1 inhibitor: Scp-1 (human) phosphatase inhibition; Q9GZU7; Recombinant Scp1, phosphopeptide, malachite green phosphate absorbance; inhibition, % at 20 µM; actives 0.88% (n = 340,000); AID 493091;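 active = inhibition above about 50% at 20 µM, limit read from the data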;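 also: plate controls were DMSO wells with enzyme for no effect and wells lacking enzyme for full effect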
# Target sequence (Q9GZU7 76-261 limits assumed): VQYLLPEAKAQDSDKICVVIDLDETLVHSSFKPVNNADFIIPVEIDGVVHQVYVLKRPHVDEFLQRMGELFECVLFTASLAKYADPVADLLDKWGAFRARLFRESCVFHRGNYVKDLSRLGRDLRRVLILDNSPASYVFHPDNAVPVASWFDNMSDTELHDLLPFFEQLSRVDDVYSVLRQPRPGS
#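 System: truncated SCP-1 phosphatase (76-261aa); medium: Tris acetate buffer pH 5.5 with MgCl2 and Tween-20; incubation: 45 min room-temperature reaction, 5 min colour, 30 min stabiliser; compound: single 20 µM dose, 1% DMSO; reagent: Phosphorylated 17-residue peptide substrate; read-out: % inhibition at 20 µM; technique: colorimetric free-phosphate detection, absorbance 630 nm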
# STEP block: blocks human striatal-enriched tyrosine phosphatase; actives 0.25% (n = 360,000); recombinant STEP, OMFP fluorogenic substrate, fluorescence; inhibition, % at 20 µM; P54829;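 active = inhibition at 20 µM, scaled per plate between control wells, above about 37%, limit read from the data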;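 also: 0% = DMSO with enzyme and substrate and 100% = substrate only without enzyme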
#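 System: isolated STEP enzyme; schedule: 20 min enzyme reaction at room temperature, protected from light; medium: Bis-Tris buffer pH 6.0, 2.5 mM DTT, 0.005% Tween 20; signal: fluorescence, 480/540 nm; dosing: single compound dose of 20 µM, 1% DMSO final; also added: OMFP substrate, 25 µM final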
# LMPTP block: LMPTP (human) inhibition. P24666. recombinant LMPTP-A, OMFP fluorogenic substrate, fluorescence intensity. inhibition, % at 20 µM. actives 0.22% (n = 360,000);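 active = compounds that cut the enzyme signal by at least half of the control window in the single-dose screen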;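 also: plate controls were DMSO wells with enzyme plus substrate for no effect and substrate without enzyme for full effect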
# Target sequence (P24666 whole entry, looked up): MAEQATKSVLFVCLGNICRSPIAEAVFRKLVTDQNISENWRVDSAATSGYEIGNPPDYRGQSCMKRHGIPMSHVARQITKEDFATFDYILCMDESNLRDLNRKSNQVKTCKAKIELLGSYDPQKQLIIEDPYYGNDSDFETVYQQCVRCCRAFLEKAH
#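 Buffer or medium: Bis-Tris pH 6.0, DTT, detergent; Assay system: LMPTP-A enzyme; Quantity: 0.625 nM enzyme; Detection: endpoint fluorescence intensity; Times: 50 min dark incubation at room temperature; Controls: substrate-only low control, DMSO enzyme-plus-substrate high control; Doses: single 20 µM dose; Read-out: percent inhibition versus substrate-only and uninhibited controls; Reagent: 400 µM OMFP.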
# SUMO1 PPI mod: modulators of human SUMO1-mediated protein-protein interactions; actives 0.33% (n = 360,000); inhibition, % at 20 µM; SUMO1 binding to a labelled peptide, TR-FRET, 1 h; AID 602429; in the data active = inhibition above about 37%
# Target sequence (P63165 whole entry, looked up): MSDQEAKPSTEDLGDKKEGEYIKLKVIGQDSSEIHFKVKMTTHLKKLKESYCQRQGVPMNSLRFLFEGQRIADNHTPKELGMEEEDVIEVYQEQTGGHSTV
# Scp1 confirm: Scp-1 (human) inhibition, single-dose confirmed; recombinant SCP-1 catalytic domain, phosphate release, malachite green absorbance; inhibition, % at 20 µM; AID 540281; shares compounds with Scp-1 inhibitor; actives 61% (n = 2,500);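 also: plate controls were DMSO with enzyme for no effect and buffer wells lacking enzyme for full effect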
# Scp-1 MG ctr: interferes with malachite green readout, flagging false Scp-1 hits. shares compounds with Scp-1 inhibitor. Colorimetric interference counterscreen, malachite green absorbance 630 nm. apparent inhibition (interference), % at 20 µM. 2,500 tested, under 10 active. AID 540313;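 also: compounds added after enzyme reaction finished so only phosphate colour detection is probed; plate controls were DMSO wells with completed Scp-1 reaction for no effect and substrate wells lacking enzyme for full effect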
# Scp-1 Tm shift: validation of human Scp-1 inhibitors by thermal shift binding; shares compounds with Scp-1 inhibitor; AID 540329; actives 25% (n = 1,500); thermal shift relative to vanadate control, % at 40 µM; Recombinant SCP1, Sypro Orange thermal shift Tm;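 active = substances whose mean melting-temperature shift, as a percentage of the reference inhibitor's shift, reaches about 5.3%, limit read from the data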;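 also: 0% = Tm of DMSO wells and 100% = Tm with sodium orthovanadate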
# Starred values were filed as active, the others as inactive; nt = no result shown. Rows were chosen to be rich in hits. Some 1.7% of all compounds tested hit in one or more screens of this group.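 The calls were made as follows, unless noted: active = inhibition of at least 30% at 20 µM; inactive = the rest.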
SMILES,DNMT1 inh,Scp-1 inhibitor,STEP block,LMPTP block,SUMO1 PPI mod,Scp1 confirm,Scp-1 MG ctr,others
Cc1ccc(Cl)c(OCC(=O)OCC(=O)NC2CCCc3ccccc32)c1 (stereo not drawn),-1,-2,1,1,0,nt,nt,
O=C(Nc1cccc2ncccc12)c1ccc(OCc2ccccc2)cc1,0,-8,-3,3,-4,nt,nt,
COc1ccccc1OCCOc1ccc(/C=C2\C(=N)N3N=C(S(C)(=O)=O)SC3=NC2=O)cc1,1,80*,3,12,-3,56*,-12,Scp-1 Tm shift=6.9*
O=C(C(O)c1ccccc1)N1CCN(S(=O)(=O)c2ccc(C(F)(F)F)cc2)CC1 (stereo not drawn),nt,nt,nt,-2,1,nt,nt,
Cc1ccc2c(CC(=O)OCc3csc(C)n3)coc2c1,-2,1,2,-2,-1,nt,nt,
CN1/C(=C\C=N\O)C(C)(C)c2ccccc21,-9,-4,-2,-2,3,nt,nt,
CCc1cccc(NS(=O)(=O)c2ccc3c(c2)NC(=O)CC(=O)N3)c1,0,-8,-6,0,2,-11,-15,
CC(Sc1nnc(-c2ccc(Cl)cc2)n1N)C(=O)NCC1CCCO1 (stereo not drawn),-1,-2,2,-2,2,nt,nt,
CCOc1ccc(-c2nnn(CC(=O)NCc3ccccc3)n2)cc1,4,57*,1,2,2,-9,-22,
C=C(C)C(=O)Nc1cccc(C2=NOC3(C2)C[C@@H](C(N)=O)N(C(=O)CCCCC)C3)c1 (stereo partly drawn),nt,83*,nt,nt,nt,69*,-10,Scp-1 Tm shift=-6
COCc1cc(C)c(C#N)c(=S)[nH]1,1,53*,-1,1,-2,6,-1,
CNC(=O)c1cc2c(s1)-c1ccccc1CC2,0,-7,0,0,-13,nt,nt,
CCCn1c(=S)[nH]c2cc(C(=O)N3CCN(c4ccc(F)cc4)CC3)ccc2c1=O,-6,nt,1,-2,-1,nt,nt,
O=C(Nc1ccc(Cl)cc1)OCc1cn(-c2ccc(Cl)cc2)nn1,9,84*,-3,0,0,-11,-21,
O=C(CSc1nc2cccnc2n1Cc1ccccc1)N1CCCC1,1,2,0,0,-3,nt,nt,
CCOc1cc(/C=C2\SC(=O)N(CC(=O)Nc3ccccc3F)C2=O)cc([N+](=O)[O-])c1O,0,85*,4,2,-25,62*,-7,Scp-1 Tm shift=21*
COC(=O)[C@]1(Cc2ccccc2)N[C@H](c2ccc(-c3cccc(Cl)c3)c(OC)c2)[C@@H]2C(=O)N(C)C(=O)[C@@H]21,-18,0,4,4,-16,nt,nt,
CCOc1ccc(NC(=O)[C@@H]2CCC(=O)N2C2OC(=O)c3ccccc32)cc1 (stereo partly drawn),5,-1,-2,-1,1,nt,nt,
O=C(CSc1nc2ccccc2c(=O)n1Cc1ccco1)NCc1ccco1,32,74*,3,1,11,74*,-3,Scp-1 Tm shift=-3
O=C(NCc1ccc2c(c1)OCO2)c1cc(-n2cnnc2)ccc1Cl,-5,85*,-1,-1,4,10,-17,
O=C(NN=C1c2ccccc2-c2ccccc21)c1ccccn1,4,73*,8,25,-9,24,-22,
O/N=C1/CCc2cccc3cccc1c23,-7,0,3,-1,-10,nt,nt,
Cc1cnn(-c2cc(N/N=C/c3ccccc3)ncn2)c1,8,-9,-1,1,-1,nt,nt,
Cn1c(=O)c(NC(=O)c2ccccc2)c2n(c1=S)CCCCC2,9,55*,-2,-1,2,36*,-14,Scp-1 Tm shift=-20
Cc1ccc(-c2nc3ncccc3o2)cc1NC(=O)COc1ccccc1,-1,-1,0,1,5,nt,nt,
SMILES,DNMT1 inh,Scp-1 inhibitor,STEP block,LMPTP block,SUMO1 PPI mod,Scp1 confirm,Scp-1 MG ctr,others
CCOc1ccc(C(=O)N/N=C/c2cc(Cl)ccc2[N+](=O)[O-])cc1,15,103*,38,24,-11,48*,-17,Scp-1 Tm shift=2
Cc1nc(-c2noc(-c3ccc(Cl)cc3)n2)c(C(F)(F)F)o1,-1,-7,3,0,8,nt,nt,
O=C(N/N=C/c1ccc(F)c(F)c1)c1cc2c(s1)-c1ccccc1CC2,7,62*,0,6,2,42*,-16,Scp-1 Tm shift=3
COCc1c(C(=O)N2CCN(Cc3c(F)cccc3Cl)CC2)oc2ccccc12,0,53*,2,2,3,-8,-10,
Cc1ccc(F)cc1C(=O)N1CCOCC1c1cc(C(=O)NCc2ccccc2)no1 (stereo not drawn),-4,nt,-3,-2,1,nt,nt,
Cc1ccc(S(=O)(=O)/N=C2/NC(=O)/C(=C\c3cc(Br)cc(Br)c3O)S2)cc1,21,-10,-3,-1,28,nt,nt,
CC(=O)c1ccc(NC(=O)c2noc3c2CCC3)cc1,42,62*,1,1,5,54*,-13,Scp-1 Tm shift=-1
COc1cc(/C=C/c2cccc[n+]2C)ccc1OCC(=O)Nc1ccccc1C,1,52*,0,0,-8,-3,-11,
Cc1cccc(N2CCN(C(=O)CN3C(=O)NC(C)(C)C3=O)CC2)c1C,0,-7,-3,-2,-3,nt,nt,
O=C(CCC(=O)N/N=C/c1ccco1)N/N=C/c1ccco1,21,-13,8,1,-6,nt,nt,
O=C(CCC(=O)Nc1ccc(Br)cc1)N/N=C/c1cc([N+](=O)[O-])ccc1O,-1,74*,0,14,-8,23,-9,
CCN1C(=O)CC(NC2CCN(C(=O)c3ccc(F)cc3)CC2)C1=O (stereo not drawn),1,-5,-3,0,4,nt,nt,
CCOn1c(=O)c(-c2cccc3ccccc23)[n+]([O-])c2ccccc21,-2,58*,-3,-1,-13,-24,-22,
